# Results from PubChem BioAssay AID871 (The Scripps Research Institute Molecular Screening Center, 2007).
# Among all 190,000 compounds or so, about 1,800 (0.95%) were called active.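 The calls were made as follows: active = activation above the screen-wide mean of compound activation plus 3 SD (cut at about 130% in these data); inactive = the rest.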 For the sample, actives were picked, then their nearest neighbours and some compounds at random.
# Experiment: IL-6 driven STAT3 reporter potentiators, primary screen, U3A cells, luciferase, luminescence, MLSCN library (AID 871);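 also: 0% = background luminescence of wells with medium and substrate only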
# Details: IL-6 STAT3-luciferase reporter, at 5.6 µM, active compounds read high, 100% = signal with IL-6 EC80 alone
# How it was run: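 Assay system – human STAT1-deficient U3A cells with stable STAT3-luciferase reporter · Also added – IL-6 (33 ng/mL) · Schedule – compound 1 h, then IL-6 6 h at 37 °C · Technique – reporter luminescence signal · Evaluation – % activation versus median of IL-6-stimulated wells · Benchmarks – IL-6-only wells as 100% reference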
row,Compound,activation (% of control)
1,CC(=O)Nc1ccc(S(=O)(=O)N2CCN(c3ccc([N+](=O)[O-])c(NCCN4CCOCC4)c3)CC2)cc1,104% (inactive)
2,COCC(=O)N=Nc1c(O)[nH]c2ccccc12,92.2% (inactive)
3,COc1cc(NC(=O)COc2ccccc2Cl)ccc1NC(=O)C(C)C,84.8% (inactive)
4,Cc1c(N=Nc2ccc(N(C)C)cc2)c(=O)n(-c2ccccc2)n1C,115% (inactive)
5,CCOc1cc(NC(=S)NCCCN(C)C)c(OCC)cc1NC(=O)C1CC1,99.1% (inactive)
6,NNc1nc2c(Cl)cccc2s1,134% (active)
7,O=C(COc1ccccc1)Nc1ccc(N2CCN(C(=O)c3cccs3)CC2)cc1,93.1% (inactive)
8,CCN1CCN(c2ccc(NC(=O)c3cnccn3)cc2)CC1,100% (inactive)
9,O=C(NNC1=C(C(=O)C(F)(F)F)CCC1)c1ccncc1,95.6% (inactive)
10,COc1ccccc1-c1nnc(SCC(=O)Nc2cc(C)on2)o1,91% (inactive)
11,COc1ccc(CC(=O)N[C@@H](CCSC)c2nc3ccccc3[nH]2)cc1,96.5% (inactive)
12,C=CCCC(=O)Nc1nc(C)c(-c2csc(Nc3ccc(Cl)cc3)n2)s1,159% (active)
13,c1ccc(-c2cn3cccnc3n2)cc1,91.9% (inactive)
14,Cc1ccc2c(Cl)c(C(=O)Nc3nn[nH]n3)sc2c1,96% (inactive)
15,COc1ccc(C2C(C(C)=O)=C(O)C(=O)N2c2nccs2)cc1 (stereo not drawn),134% (active)
16,COc1cc(NC(=S)NCc2ccco2)c(OC)cc1Cl,95.6% (inactive)
17,O=S1(=O)CC/C(=N\Nc2ccc(F)cc2)c2ccsc21,80.3% (inactive)
18,CCN(CC)CCn1c(/N=C/c2cc(Br)ccc2O)nc2ccccc21,133% (active)
19,CCCCCCCCc1c(O)nc(-n2[nH]c(C)c(CCO)c2=O)[nH]c1=O,102% (inactive)
20,CCC(C)NC(=O)c1nn(C)c(=O)c2ccccc12 (stereo not drawn),100% (inactive)
21,O=C(Nc1ccc2cn[nH]c2c1)c1ccc(S(=O)(=O)N2CCOCC2)cc1,135% (active)

row,Compound,activation (% of control)
1,Cc1c(Cl)c([N+](=O)[O-])nn1CCCC(=O)NC(C)c1ccccc1 (stereo not drawn),101% (inactive)
2,COc1cc(/C=N/Nc2ccc(C)cc2)cc(Br)c1O,115% (inactive)
3,CCOC(=O)c1cnc2c(c(C)nn2CC)c1Cl,107% (inactive)
4,COc1ccc(OC)c2c1sc(=NC(=O)CN1C(=O)CCC1=O)n2C,101% (inactive)
5,CC(C)OCCCNC(=S)N1CCC(C(=O)c2ccc3c(c2)OCCO3)CC1,102% (inactive)
6,CCOc1ccc(NS(=O)(=O)c2cc(C)c(C)cc2C)cc1,102% (inactive)
7,CSc1ccccc1NC(=O)c1cc(C2CC2)on1,122% (inactive)
8,COc1ccc(C)cc1NC(=O)c1[nH]c(C)c(C(C)=O)c1C,147% (active)
9,CCC(CC)NC(=O)CSc1nnc(-c2c[nH]c3ccccc23)o1,90.9% (inactive)
10,O=C(NCC1CCCCC1)c1cc(S(=O)(=O)N2CCCCC2)ccc1N1CCOCC1,104% (inactive)
11,CC(C)(C)C(=O)N(Cc1ccccc1)c1ccccn1,106% (inactive)
12,CCOC(=O)N1CCN(CCC(=O)Nc2cc(OC)ccc2OC)CC1,111% (inactive)
13,CCOc1ccc(-n2c(SCC(=O)NC3CCS(=O)(=O)C3)nnc2-c2cccnc2)cc1 (stereo not drawn),99.7% (inactive)
14,O=C(NCC1CCCO1)/C(=C/c1ccc(Cl)cc1)NC(=O)c1ccccc1 (stereo not drawn),88.2% (inactive)
15,COCCn1c(C)cc(C2=NNC(=Nc3ccc(F)cc3)SC2)c1C,133% (active)
16,O=C(O)CSCc1nc2ccccc2s1,144% (active)
17,COc1cccc(-c2nn(C)c3sc(C(=O)N4CCN(c5ccccc5)CC4)cc23)c1,103% (inactive)
18,O=C(CN1CCN(c2ccc(Cl)cc2)CC1)NCc1cccs1,99% (inactive)
19,Cc1ccc(O)c(CNc2nc3ccccc3n2C)c1,102% (inactive)
20,NC(=O)CSc1c[nH]c2ccccc12,143% (active)
21,CCCOc1ccccc1C1CC(=O)Nc2cc3c(cc21)OCO3 (stereo not drawn),66.4% (inactive)

row,Compound,activation (% of control)
1,C=CCn1c(C)cc(C2=NNC(=NCC)SC2)c1C,8.94% (inactive)
2,CC1=NNC(=O)C1CCC(=O)N/N=C\c1ccc(Cl)c(Cl)c1 (stereo not drawn),108% (inactive)
3,COc1ncnc2sc3c(c12)CCCC3,104% (inactive)
4,Cc1ccc(C(C)(C)C)c(OCCCCN2CCCC2)c1,95.5% (inactive)
5,COc1ccc(NC(=O)CC2C(=O)OCC3CCCCN32)cc1Cl (stereo not drawn),102% (inactive)
6,O=C(CCc1nnc(CCCCc2ccccc2)o1)NC(c1cccnc1)C(F)(F)F (stereo not drawn),104% (inactive)
7,CC(C(=O)N=Nc1c(O)n(C)c2ccc(Br)cc12)n1cnc2ccccc2c1=O (stereo not drawn),121% (inactive)
8,COc1ccccc1-c1nnc(SCC(=O)Nc2ccccc2)o1,91.3% (inactive)
9,COc1cc2c(cc1OC)CN(C(=O)c1cc(=O)c3ccccc3o1)CC2,92.7% (inactive)
10,COC(=O)CC(=O)N1CCN(c2ccc(Cl)c(Cl)c2)CC1,87.7% (inactive)
11,CC(C)(C)c1ccc(NC(=O)COC(=O)CCc2nc3ccccc3c(=O)[nH]2)cc1,95.4% (inactive)
12,CN(NC(=O)c1ccccc1)c1nc2ccccc2nc1C(F)(F)F,96% (inactive)
13,Cc1cccc(C(=O)N2CCc3c([nH]c4ccccc34)C2CC(C)C)n1 (stereo not drawn),145% (active)
14,N#Cc1ccccc1NC(=O)COc1c(Br)cc(Br)c2cccnc12,151% (active)
15,CCOc1ccc(N=Cc2c(O)n(-c3cccc(C)n3)c(=O)c3ccccc23)cc1,78.3% (inactive)
16,COc1ccc([N+](=O)[O-])cc1C1NN=C(c2cccc3ccccc23)S1 (stereo not drawn),139% (active)
17,Cc1cc(C(=O)NNC(=S)Nc2ccccc2C)cs1,100% (inactive)
18,O=C(CSc1nn(-c2ccc(F)cc2)c(=S)s1)NC1CCS(=O)(=O)C1 (stereo not drawn),98.1% (inactive)
19,C#CCCCc1nc2ccccc2c(=O)n1N,96.4% (inactive)
20,Cc1cc(C2=NNC(=Nc3ccc(S(=O)(=O)N4CCOCC4)cc3)SC2)c(C)n1CC1CCCO1 (stereo not drawn),102% (inactive)
21,CN(NC(=O)c1ccccc1F)c1nc(C(F)(F)F)nc2ccccc12,115% (inactive)
